Assay results collected from several papers.
Each line is one published result; the experiments were not run side by side.
Effect on: cell growth or viability

| Compound | cell line | test | conditions | measurement | result |
| --- | --- | --- | --- | --- | --- |
| Cn1nnc2c(C(N)=O)ncn2c1=O | SNU1 | – | – | EC50 | 243 µM |
| COC(=O)COc1cccc(NC(=O)C2(c3cccc(Br)c3)CC2)c1 | U-937 | ATP luminescence | 72 h | GI50 | 3.5 µM |
| Cc1cc(=O)oc2ccc(-c3cc(-c4cccs4)nc(N)n3)c(O)c12 | KB | MTT | 128 µg/mL, 72 h | inhibition | 17% |
| COC(=O)COc1cccc(NC(=O)C2(c3cccc(C)c3)CC2)c1 | U-937 | ATP luminescence | 72 h | GI50 | > 200 µM |
| COc1ccc(-c2cc(-c3ccc4oc(=O)cc(C)c4c3O)nc(N)n2)cc1 | KB | MTT | 128 µg/mL, 72 h | inhibition | 28% |
| COC(=O)COc1ccc(NC(=O)C2(c3ccc(Cl)cc3)CC2)c(C)c1 | U-937 | ATP luminescence | 72 h | GI50 | 6 µM |
| Oc1ccc(Nc2nc(-c3ccc(Cl)cc3)cs2)cc1 | UACC-903 | MTS | 48 h | IC50 | 59.1 µM |
| Cc1cc(=O)oc2ccc(-c3cc(-c4cccc(Cl)c4)nc(N)n3)c(O)c12 | KB | MTT | 32 µg/mL, 72 h | inhibition | 16% |
| CC#CC(=O)N1CC[C@@H](n2cc(-c3ccc(Oc4c(F)cccc4F)cc3)c3c(N)n[nH]c(=O)c32)C1 | MINO | ATP luminescence | 72 h | GI50 | 5.18 µM |
| C=CC(=O)N1CCN(c2nc(=O)n(-c3c(C)ccnc3C(C)C)c3nc(-c4c(O)cccc4F)c(F)cc23)[C@@H](C)C1 | LS-513 | – | 5 days | EC50 | > 10 µM |
| Cc1cc(=O)oc2ccc(-c3cc(-c4ccc(Cl)cc4)nc(N)n3)c(O)c12 | KB | MTT | 32 µg/mL, 72 h | inhibition | 54% |
| CC(C)C[C@H](NC(=O)[C@H](Cc1ccccc1)NC(=O)c1cnccn1)B(O)O | SNU1 | ATP luminescence | – | IC50 | 0.014 µM |
| COC(=O)COc1ccc(NC(=O)C2(c3cccc(Br)c3)CC2)c(C)c1 | U-937 | ATP luminescence | 72 h | GI50 | 3.2 µM |
